Results: ChEMBL document CHEMBL4014343 (J Med Chem, 2017)
Calls of active or inactive are those of the source. No cut-off for these calls is given here.

Key:
[1] = tested on: OVCAR-8; assay: Growth inhibition of human OVCAR8 cells incubated for 48 hrs by sulforhodamine B assay; format: functional, cell-based
[2] = biological target: CDK2/Cyclin A2 (Homo sapiens) (UniProt P24941+P20248); assay: Inhibition of recombinant human N-terminal GST-tagged CDK2 (M1 to L298 residues)/Cyclin A2 (M1 to L432 residues) expressed in baculovirus infected sf9 cells at 1 uM using Histone H1 as substrate by filter binding assay
Summary of the method: (§1)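 Single-point profiling at 1 μM in a 22-kinase panel, performed externally by ProQinase; activity read as residual percent of control.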

[3] = tested on: SW-620; assay: Growth inhibition of human SW620 cells incubated for 48 hrs by sulforhodamine B assay; format: functional, cell-based
Summary of the method: (§2)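 NCI-60 panel growth inhibition, run by the U.S. National Cancer Institute; GI50 values are means of two test series.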

[4] = biological target: T1, Insulin-like growth factor 1 receptor (Homo sapiens, UniProt P08069); assay: Inhibition of IGF1R phosphorylation at Tyr1161 residue in human MCF7 cells at 0.5 uM after 1 hr by immunoblot analysis; format: cell-based
Summary of the method: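 MCF7 (DMEM/10% FBS, 24 h) treated with increasing concentrations for 1 h; 40 μg lysate on 10% SDS-PAGE, probed with p-IGF-1R (Y1161) antibody 1:1000 overnight at 4 °C; β-actin loading control, PI3K inhibitor positive control.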

[5] = tested on: MCF7; assay: Induction of apoptosis in human MCF7 cells assessed as PARP cleavage after 6 hrs by immunoblot analysis; format: functional, cell-based
Summary of the method: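 MCF7 in DMEM/10% FBS for 24 h, then treated 6 h; 0.1% DMSO as non-treated, Src inhibitor (10 μM) as positive control. Lysates (40 μg protein) on 10% SDS-PAGE, immunoblotted for PARP cleavage with ECL detection; β-actin loading control.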

[6] = tested on: SK-MEL-5; assay: Growth inhibition of human SK-MEL-5 cells incubated for 48 hrs by sulforhodamine B assay; format: functional, cell-based
[7] = tested on: COLO 205; assay: Growth inhibition of human COLO205 cells incubated for 48 hrs by sulforhodamine B assay; format: functional, cell-based
[8] = biological target: T1, Insulin-like growth factor 1 receptor; assay: Inhibition of IGF1R in human MCF7 cells assessed as reduction in Akt phosphorylation at Ser473 residue after 24 hrs by immunoblot analysis; format: cell-based
Summary of the method: (§3)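 Cells in their medium with 10% FBS exposed to rising concentrations for 24 h; whole-cell lysates immunoblotted for p-Akt (S473) and total Akt; PI3K inhibitor at 10 μM as positive control.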

[9] = biological target: Cyclin-dependent kinase 1/cyclin B1 (Homo sapiens) (UniProt P06493+P14635); assay: Inhibition of recombinant human N-terminal GST/His6-tagged CDK1 (M1 to M297 residues)/Cyclin B1 (M1 to V433 residues) expressed in sf9 cells at 1 uM using RB-CTF as substrate by filter binding assay; summary of the method: as §1
[10] = biological target: T2, Aurora kinase C (Homo sapiens) (UniProt Q9UQB9); assay: Inhibition of human N-terminal GST-tagged Aurora B (M1 to S27 residues) expressed in sf9 cells at 1 uM using CDC25C-derived peptide as substrate by filter binding assay; summary of the method: as §1
T2 sequence (whole entry): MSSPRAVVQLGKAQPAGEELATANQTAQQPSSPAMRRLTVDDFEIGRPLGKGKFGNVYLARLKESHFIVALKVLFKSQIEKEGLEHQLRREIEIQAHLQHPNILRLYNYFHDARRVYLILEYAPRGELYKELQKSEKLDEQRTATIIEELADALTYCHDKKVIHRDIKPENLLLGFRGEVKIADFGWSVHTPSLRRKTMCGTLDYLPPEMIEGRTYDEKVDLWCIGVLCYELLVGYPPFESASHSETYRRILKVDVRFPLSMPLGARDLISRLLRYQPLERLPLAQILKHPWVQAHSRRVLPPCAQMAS

[11] = biological target: Glycogen synthase kinase-3 beta (Homo sapiens, UniProt P49841); assay: Inhibition of human N-terminal GST/His6-tagged GSK3beta (M1 to T420 residues) expressed in baculovirus infected sf9 cells at 1 uM using RBER-IRStide as substrate by filter binding assay; summary of the method: as §1
[12] = tested on: UACC-62; assay: Growth inhibition of human UACC62 cells incubated for 48 hrs by sulforhodamine B assay; format: functional, cell-based; summary of the method: as §2
[13] = tested on: NCI/ADR-RES; assay: Growth inhibition of human NCI/ADR-RES cells incubated for 48 hrs by sulforhodamine B assay; format: functional, cell-based
[14] = biological target: Fibroblast growth factor receptor 1 (Homo sapiens) (UniProt P11362); assay: Inhibition of human N-terminal GST/His6-tagged FGFR1 (G400 to R820 residues) expressed in baculovirus infected sf9 cells at 1 uM using Poly(Glu,Tyr)4:1 as substrate by filter binding assay; summary of the method: as §1
[15] = tested on: SK-MEL-28; assay: Growth inhibition of human SK-MEL-28 cells incubated for 48 hrs by sulforhodamine B assay; format: functional, cell-based
[16] = biological target: T1, Insulin-like growth factor 1 receptor; assay: Inhibition of IGF1R in human MCF7 cells assessed as reduction in Akt phosphorylation at Ser473 residue at 1 uM after 15 mins by immunoblot analysis; format: cell-based
Summary of the method: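 MCF7 exposed to 1 μM and harvested at 15 min, 30 min, 1, 4 and 6 h; lysates immunoblotted with p-Akt (S473) antibody.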

[17] = tested on: 786-0; assay: Growth inhibition of human 786-0 cells incubated for 48 hrs by sulforhodamine B assay; format: functional, cell-based
[18] = tested on: NCI-H322M; assay: Growth inhibition of human NCI-H322M cells incubated for 48 hrs by sulforhodamine B assay; format: functional, cell-based
[19] = biological target: T1, Insulin-like growth factor 1 receptor; assay: Inhibition of IGF1R phosphorylation at Tyr1161 residue in human MCF7 cells at 1 uM after 1 hr by Hoechst 33258 staining based immunohistochemical analysis; format: cell-based
Summary of the method: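 MCF7 treated 1 h (test agent 1 μM; PI3K inhibitor 10 μM; 0.1% DMSO mock), fixed in 4% PFA 15 min, permeabilised/blocked, anti-p-IGF-1R Y1161 (1:200) overnight at 4 °C, Alexa 594 secondary 1 h, nuclei with Hoechst 33258 (1 μg/mL).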

[20] = biological target: Aurora kinase B (Homo sapiens) (UniProt Q96GD4); assay: Inhibition of human N-terminal GST/His6-tagged Aurora B (A2 to A344 residues) expressed in sf9 cells at 1 uM using tetra(LRRLSLG) as substrate by filter binding assay; summary of the method: as §1
[21] = tested on: HOP-92; assay: Growth inhibition of human HOP92 cells incubated for 48 hrs by sulforhodamine B assay; format: functional, cell-based
[22] = tested on: SNB-19; assay: Growth inhibition of human SNB19 cells incubated for 48 hrs by sulforhodamine B assay; format: functional, cell-based
[23] = tested on: DU-145; assay: Growth inhibition of human DU145 cells incubated for 48 hrs by sulforhodamine B assay; format: functional, cell-based
[24] = biological target: T1, Insulin-like growth factor 1 receptor; assay: Inhibition of IGF1R in human HeLa cells assessed as reduction in Akt phosphorylation at Ser473 residue after 24 hrs by immunoblot analysis; format: cell-based; summary of the method: as §3
[25] = biological target: Serine/threonine-protein kinase Chk2 (Homo sapiens) (UniProt O96017); assay: Inhibition of CHK2 (unknown origin) at 1 uM; summary of the method: as §1
[26] = tested on: SF-268; assay: Growth inhibition of human SF268 cells incubated for 48 hrs by sulforhodamine B assay; format: functional, cell-based
[27] = tested on: IGROV-1; assay: Growth inhibition of human IGROV1 cells incubated for 48 hrs by sulforhodamine B assay; format: functional, cell-based
[28] = tested on: PC-3; assay: Growth inhibition of human PC3 cells incubated for 48 hrs by sulforhodamine B assay; format: functional, cell-based

## CN1CCN(CCO/N=C2/C(=C3/C(=O)Nc4ccccc43)Nc3ccccc32)CC1
[1]
  growth inhibition (GI): Active
[2]
  inhibition: inactive
[3]
  growth inhibition (GI): Active
[4]
  inhibition: Active
[5]
  Activity: Active
[6]
  growth inhibition (GI): Active
[7]
  growth inhibition (GI): Active
[8]
  inhibition: Dose-dependent effect
[9]
  inhibition: inactive
[10]
  inhibition: inactive
[11]
  inhibition: inactive
[12]
  growth inhibition (GI): Active
[13]
  growth inhibition (GI): Active
[14]
  inhibition: inactive
[15]
  growth inhibition (GI): Active
[16]
  inhibition: Active
[17]
  growth inhibition (GI): Active
[18]
  growth inhibition (GI): Active
[19]
  inhibition: Active
[20]
  inhibition: inactive
[21]
  growth inhibition (GI): Active
[22]
  growth inhibition (GI): Active
[23]
  growth inhibition (GI): Active
[24]
  inhibition: Dose-dependent effect
[25]
  inhibition: inactive
[26]
  growth inhibition (GI): Active
[27]
  growth inhibition (GI): Active
[28]
  growth inhibition (GI): Active
